# Experimental data taken from ChEMBL document CHEMBL2396529, “Synthesis and anticancer mechanism investigation of dual Hsp27 and tubulin inhibitors” (J Med Chem, 2013).
# Active and inactive are the calls of the source. The calls are words filed in the database; no cut-off is given here.
# Columns and labels:
# SK-BR-3 = assay: Antiproliferative activity against human SKBR3 cells after 48 hrs by MTT assay; format: functional, cell-based; settings: SK-BR-3, 48 h
# Method in brief: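 MTT assay on SKBR-3 cells (RPMI 1640, 10% heat-inactivated FBS, 37 °C, 5% CO2), seeded 24 h before dosing, then exposed 48 h to a concentration series in DMSO (final ≤0.1%) with vehicle-matched controls. Afterwards 0.5 mg/mL MTT for 2 h, formazan dissolved in DMSO, A570 read, six replicates. IC50 from nonlinear regression.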
# [1] = target: Heat shock protein beta-1 (Homo sapiens) (UniProt P04792); assay: Inhibition of HSP27 (unknown origin) assessed as increase in DTT-induced insulin B chain aggregation at 5 uM incubated for 5 mins prior to DTT-treatment measured after 30 mins by spectrophotometric analysis relative to control
# Chain of Heat shock protein beta-1 (Homo sapiens) (P04792 whole entry): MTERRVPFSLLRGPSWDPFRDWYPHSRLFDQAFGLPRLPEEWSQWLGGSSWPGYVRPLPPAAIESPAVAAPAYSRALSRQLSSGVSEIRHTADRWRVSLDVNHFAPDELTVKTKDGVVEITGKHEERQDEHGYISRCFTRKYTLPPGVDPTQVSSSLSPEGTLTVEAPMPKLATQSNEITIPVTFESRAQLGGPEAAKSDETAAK
# [2] = target: Heat shock protein beta-1 (Homo sapiens) (UniProt P04792); assay: Inhibition of HSP27 (unknown origin) assessed as increase in DTT-induced insulin B chain aggregation at 10 uM incubated for 5 mins prior to DTT-treatment measured after 30 mins by spectrophotometric analysis relative to control
# Bos taurus = species on record: Bos taurus; settings: 100 uM
IC50 (SK-BR-3) [µM],Compound,also measured
2.85,CN(c1ccc(NC(=O)c2ccc3c(c2)OCO3)cc1OCc1cc(Cl)ccc1Cl)S(C)(=O)=O,
2.21,CN(c1ccc(NC(=O)c2ccc3ccccc3c2)cc1OCc1cc(Cl)ccc1Cl)S(C)(=O)=O,
0.0166,COc1ccc(OC)c(COc2cc(NC(=O)c3ccc4ccccc4c3)ccc2N(C)S(C)(=O)=O)c1,
,Cc1ccc(C)c(COc2cc(NC(=O)C3CCCCC3)ccc2N(C)S(C)(=O)=O)c1,inhibition [1]: 29%
18.4,Cc1ccc(C(F)(F)F)cc1COc1cc(NC(=O)c2ccc3ccccc3c2)ccc1N(C)S(C)(=O)=O,
41.4,Cc1ccc(C)c(COc2cc(NC(=O)c3ccc4ccccc4c3)ccc2N(C)S(=O)(=O)C(F)(F)F)c1,
,COc1ccc(C(=O)Nc2ccc(N(C)S(C)(=O)=O)c(OCc3cc(C)ccc3C)c2)cc1,inhibition [2]: 30%
,Cc1ccc(C)c(COc2cc(NC(=O)c3ccc(I)cc3)ccc2N(C)S(C)(=O)=O)c1,inhibition [2]: 28%
0.0133,COc1ccc(OC)c(COc2cc(NC(=O)c3ccc4ccccc4c3)ccc2NS(C)(=O)=O)c1,
0.00351,COc1ccc(OC)c(COc2cc(NC(=O)c3ccc(Br)cc3)ccc2N(C)S(C)(=O)=O)c1,
0.0134,COc1ccc(C(=O)Nc2ccc(NS(C)(=O)=O)c(OCc3cc(OC)ccc3OC)c2)cc1,
28.8,CCCCCCOc1cc(NC(=O)c2ccc3c(c2)OCO3)ccc1N(C)S(C)(=O)=O,
0.00261,COc1ccc(OC)c(COc2cc(NC(=O)c3ccc(OC)c(OC)c3)ccc2N(C)S(C)(=O)=O)c1,
0.2,COc1ccc(OC)c(COc2cc(NC(=O)c3ccc4ccccc4c3)ccc2N(C)S(=O)(=O)C(F)(F)F)c1,
0.71,COc1ccc(OC)c(COc2cc(NC(=O)c3ccc4c(c3)OCO4)ccc2N(C)S(=O)(=O)C(F)(F)F)c1,
0.47,COc1ccc(OC)c(COc2cc(NC(=O)c3ccc(Br)cc3)ccc2N(C)S(=O)(=O)C(F)(F)F)c1,
9.49,Cc1ccc(C(F)(F)F)cc1COc1cc(NC(=O)c2ccc(Br)cc2)ccc1N(C)S(C)(=O)=O,
0.51,COc1ccc(OC)c(COc2cc(NC(=O)c3ccc(I)cc3)ccc2N(C)S(=O)(=O)C(F)(F)F)c1,
39.3,COc1ccc(C(=O)Nc2ccc(N(C)S(=O)(=O)C(F)(F)F)c(OCc3cc(C)ccc3C)c2)cc1OC,
0.66,CN(c1ccc(NC(=O)c2ccc(I)cc2)cc1OCc1cc(Cl)ccc1Cl)S(C)(=O)=O,
0.55,COc1ccc(OC)c(COc2cc(NC(=O)c3ccc(OC)c(OC)c3)ccc2N(C)S(=O)(=O)C(F)(F)F)c1,
0.11,COc1ccc(C(=O)Nc2ccc(N(C)S(=O)(=O)C(F)(F)F)c(OCc3cc(OC)ccc3OC)c2)cc1,

IC50 (SK-BR-3) [µM],Compound,also measured
39.9,CCCCCCOc1cc(NC(=O)c2ccc(Br)cc2)ccc1N(C)S(C)(=O)=O,
3.5,Cc1ccc(C(F)(F)F)cc1COc1cc(NC(=O)c2ccc(I)cc2)ccc1N(C)S(C)(=O)=O,
16.9,COc1ccc(C(=O)Nc2ccc(N(C)S(C)(=O)=O)c(OCc3cc(C(F)(F)F)ccc3C)c2)cc1OC,
0.0353,COc1ccc(OC)c(COc2cc(NC(=O)c3ccc4c(c3)OCO4)ccc2NS(C)(=O)=O)c1,
0.49,COc1ccc(C(=O)Nc2ccc(N(C)S(C)(=O)=O)c(OCc3cc(Cl)ccc3Cl)c2)cc1,
100,CS(=O)(=O)Nc1ccc([N+](=O)[O-])cc1Oc1ccccc1 [NIMESULIDE],inhibition [2]: inactive; inhibition (Bos taurus): 14%
0.00958,COc1ccc(OC)c(COc2cc(NC(=O)c3ccc(Br)cc3)ccc2NS(C)(=O)=O)c1,
2.03,COc1ccc(C(=O)Nc2ccc(N(C)S(C)(=O)=O)c(OCc3cc(C(F)(F)F)ccc3C)c2)cc1,
12.7,CCCCCCOc1cc(NC(=O)c2ccc(I)cc2)ccc1N(C)S(C)(=O)=O,
3.73,COc1ccc(C(=O)Nc2ccc(N(C)S(C)(=O)=O)c(OCc3cc(Cl)ccc3Cl)c2)cc1OC,
0.0118,COc1ccc(OC)c(COc2cc(NC(=O)c3ccc(I)cc3)ccc2NS(C)(=O)=O)c1,
0.011,COc1ccc(OC)c(COc2cc(NC(=O)c3ccc(OC)c(OC)c3)ccc2NS(C)(=O)=O)c1,
100,CCCCCCOc1cc(NC(=O)c2ccc(OC)c(OC)c2)ccc1N(C)S(C)(=O)=O,
64.3,CCCCCCOc1cc(NC(=O)c2ccc3ccccc3c2)ccc1N(C)S(C)(=O)=O,
36.4,Cc1ccc(C)c(COc2cc(NC(=O)c3ccc(Br)cc3)ccc2N(C)S(=O)(=O)C(F)(F)F)c1,
13.5,Cc1ccc(C)c(COc2cc(NC(=O)c3ccc(I)cc3)ccc2N(C)S(=O)(=O)C(F)(F)F)c1,
5.32,COc1ccc(C(=O)Nc2ccc(N(C)S(=O)(=O)C(F)(F)F)c(OCc3cc(C)ccc3C)c2)cc1,
14.7,Cc1ccc(C(F)(F)F)cc1COc1cc(NC(=O)c2ccc3c(c2)OCO3)ccc1N(C)S(C)(=O)=O,
20,CCCCCCOc1cc(NC(=O)c2ccc(OC)cc2)ccc1N(C)S(C)(=O)=O,
2.29,CN(c1ccc(NC(=O)c2ccc(Br)cc2)cc1OCc1cc(Cl)ccc1Cl)S(C)(=O)=O,
0.00752,COc1ccc(OC)c(COc2cc(NC(=O)c3ccc4c(c3)OCO4)ccc2N(C)S(C)(=O)=O)c1,
21.8,Cc1ccc(C)c(COc2cc(NC(=O)c3ccc4c(c3)OCO4)ccc2N(C)S(=O)(=O)C(F)(F)F)c1,
